{
  "source": "ChEMBL document CHEMBL1154962",
  "about": "“Novel 6-N-arylcarboxamidopyrazolo[4,3-d]pyrimidin-7-one derivatives as potential anti-cancer agents” (2010)",
  "data": [
    {"system": "HT-29", "assay": "Cytotoxicity against human HT-29 cells at 100 uM after 2 days by sulforhodamine B assay", "format": "functional", "details": "HT-29, 48 h", "outline": "(§1)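 Five human cancer lines (HT-29, DU-145, A-549, SK-MEL-2, SK-OV-3) seeded at 3–7 × 10³ cells/well; compounds at 100 µM added in duplicate; 37 °C, 5% CO₂, two days. Fixed with formalin, SRB stained, washed with 1% acetic acid, dye solubilized in 10 mM unbuffered Tris base; OD at 520 nm. Read-out is % inhibition.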", "units": {"inhibition at 100 µM": "%"}, "values": [
      {"molecule": "O=C(Nn1c(CCc2ccccc2)nc2c(-c3ccc(Cl)cc3)n[nH]c2c1=O)c1ccccc1", "inhibition at 100 µM": 86.5},
      {"molecule": "COc1cccc(-c2nc3c(-c4cccc(Cl)c4)n[nH]c3c(=O)n2NC(=O)c2ccccc2)c1", "inhibition at 100 µM": 91},
      {"molecule": "O=C(Nn1c(-c2cccc([N+](=O)[O-])c2)nc2c(CCc3ccccc3)n[nH]c2c1=O)c1ccccc1", "inhibition at 100 µM": 89.7},
      {"molecule": "COc1cccc2c1C(=O)c1c(O)c3c(c(O)c1C2=O)C[C@@](O)(C(=O)CO)C[C@@H]3O[C@H]1C[C@H](N)[C@H](O)[C@H](C)O1", "note": "[DOXORUBICIN]", "inhibition at 100 µM": 60.9},
      {"molecule": "CCCc1nc2c(-c3ccc(Cl)cc3)n[nH]c2c(=O)n1NC(=O)c1ccccc1", "inhibition at 100 µM": 91.1},
      {"molecule": "O=C(Nn1c(-c2cccc([N+](=O)[O-])c2)nc2c(-c3cccs3)n[nH]c2c1=O)c1cccnc1", "inhibition at 100 µM": 3.9},
      {"molecule": "CC(C)(C)c1ccc(C(=O)Nn2c(CC3CCCCC3)nc3c(-c4ccc(Cl)cc4)n[nH]c3c2=O)cc1", "inhibition at 100 µM": 72.3},
      {"molecule": "CCCc1nc2c(-c3ccc(Cl)cc3)n[nH]c2c(=O)n1NC(=O)Cc1ccccc1", "inhibition at 100 µM": 91.4}
    ]},
    {"system": "DU-145", "assay": "Cytotoxicity against human DU145 cells at 100 uM after 2 days by sulforhodamine B assay", "format": "functional", "details": "DU-145, 48 h", "outline": "as §1", "units": {"inhibition at 100 µM": "%"}, "values": [
      {"molecule": "O=C(Nn1c(CCc2ccccc2)nc2c(-c3ccc(Cl)cc3)n[nH]c2c1=O)c1ccccc1", "inhibition at 100 µM": 85.6},
      {"molecule": "COc1cccc(-c2nc3c(-c4cccc(Cl)c4)n[nH]c3c(=O)n2NC(=O)c2ccccc2)c1", "inhibition at 100 µM": 93.5},
      {"molecule": "O=C(Nn1c(-c2cccc([N+](=O)[O-])c2)nc2c(CCc3ccccc3)n[nH]c2c1=O)c1ccccc1", "inhibition at 100 µM": 92.5},
      {"molecule": "COc1cccc2c1C(=O)c1c(O)c3c(c(O)c1C2=O)C[C@@](O)(C(=O)CO)C[C@@H]3O[C@H]1C[C@H](N)[C@H](O)[C@H](C)O1", "note": "[DOXORUBICIN]", "inhibition at 100 µM": 62.8},
      {"molecule": "CCCc1nc2c(-c3ccc(Cl)cc3)n[nH]c2c(=O)n1NC(=O)c1ccccc1", "inhibition at 100 µM": 89.4},
      {"molecule": "O=C(Nn1c(-c2cccc([N+](=O)[O-])c2)nc2c(-c3cccs3)n[nH]c2c1=O)c1cccnc1", "inhibition at 100 µM": 32.8},
      {"molecule": "CC(C)(C)c1ccc(C(=O)Nn2c(CC3CCCCC3)nc3c(-c4ccc(Cl)cc4)n[nH]c3c2=O)cc1", "inhibition at 100 µM": 65.2},
      {"molecule": "CCCc1nc2c(-c3ccc(Cl)cc3)n[nH]c2c(=O)n1NC(=O)Cc1ccccc1", "inhibition at 100 µM": 89.7}
    ]},
    {"system": "DU-145", "assay": "Growth inhibition of human DU145 cells after 2 days by MTT assay", "format": "functional", "details": "DU-145, 48 h", "outline": "(§2)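 HT-29 and DU-145 cells seeded at 5 × 10⁴ cells/mL; serial concentrations added in duplicate; 37 °C, 5% CO₂, two days. MTT dye (Cell Titer96) for up to 4 h at 37 °C, then solubilization/stop mix overnight at room temperature; OD at 570 nm. GI₅₀ = concentration giving 50% growth inhibition; mean ± SEM of three or more experiments; doxorubicin as internal standard.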", "units": {"GI50": "µM"}, "values": [
      {"molecule": "O=C(Nn1c(CCc2ccccc2)nc2c(-c3ccc(Cl)cc3)n[nH]c2c1=O)c1ccccc1", "GI50": 86.7},
      {"molecule": "COc1cccc2c1C(=O)c1c(O)c3c(c(O)c1C2=O)C[C@@](O)(C(=O)CO)C[C@@H]3O[C@H]1C[C@H](N)[C@H](O)[C@H](C)O1", "note": "[DOXORUBICIN]", "GI50": 0.35},
      {"molecule": "CCCc1nc2c(-c3ccc(Cl)cc3)n[nH]c2c(=O)n1NC(=O)c1ccccc1", "GI50": 29.2},
      {"molecule": "CC(C)(C)c1ccc(C(=O)Nn2c(CC3CCCCC3)nc3c(-c4ccc(Cl)cc4)n[nH]c3c2=O)cc1", "GI50": "> 100"},
      {"molecule": "CCCc1nc2c(-c3ccc(Cl)cc3)n[nH]c2c(=O)n1NC(=O)Cc1ccccc1", "GI50": 16}
    ]},
    {"system": "HT-29", "assay": "Growth inhibition of human HT-29 cells after 2 days by MTT assay", "format": "functional", "details": "HT-29, 48 h", "outline": "as §2", "units": {"GI50": "µM"}, "values": [
      {"molecule": "O=C(Nn1c(CCc2ccccc2)nc2c(-c3ccc(Cl)cc3)n[nH]c2c1=O)c1ccccc1", "GI50": 23.4},
      {"molecule": "COc1cccc2c1C(=O)c1c(O)c3c(c(O)c1C2=O)C[C@@](O)(C(=O)CO)C[C@@H]3O[C@H]1C[C@H](N)[C@H](O)[C@H](C)O1", "note": "[DOXORUBICIN]", "GI50": 0.85},
      {"molecule": "CCCc1nc2c(-c3ccc(Cl)cc3)n[nH]c2c(=O)n1NC(=O)c1ccccc1", "GI50": 9.26},
      {"molecule": "CC(C)(C)c1ccc(C(=O)Nn2c(CC3CCCCC3)nc3c(-c4ccc(Cl)cc4)n[nH]c3c2=O)cc1", "GI50": 1.06},
      {"molecule": "CCCc1nc2c(-c3ccc(Cl)cc3)n[nH]c2c(=O)n1NC(=O)Cc1ccccc1", "GI50": 15.2}
    ]},
    {"system": "SK-MEL-2", "assay": "Cytotoxicity against human SK-MEL-2 cells at 100 uM after 2 days by sulforhodamine B assay", "format": "functional", "details": "SK-MEL-2, 48 h", "outline": "as §1", "units": {"inhibition at 100 µM": "%"}, "values": [
      {"molecule": "COc1cccc(-c2nc3c(-c4cccc(Cl)c4)n[nH]c3c(=O)n2NC(=O)c2ccccc2)c1", "inhibition at 100 µM": 81.9},
      {"molecule": "O=C(Nn1c(-c2cccc([N+](=O)[O-])c2)nc2c(CCc3ccccc3)n[nH]c2c1=O)c1ccccc1", "inhibition at 100 µM": 92},
      {"molecule": "O=C(Nn1c(-c2cccc([N+](=O)[O-])c2)nc2c(-c3cccs3)n[nH]c2c1=O)c1cccnc1", "inhibition at 100 µM": 3.26}
    ]},
    {"system": "A549", "assay": "Cytotoxicity against human A549 cells at 100 uM after 2 days by sulforhodamine B assay", "format": "functional", "details": "A549, 48 h", "outline": "as §1", "units": {"inhibition at 100 µM": "%"}, "values": [
      {"molecule": "O=C(Nn1c(-c2cccc([N+](=O)[O-])c2)nc2c(CCc3ccccc3)n[nH]c2c1=O)c1ccccc1", "inhibition at 100 µM": 73.9},
      {"molecule": "O=C(Nn1c(-c2cccc([N+](=O)[O-])c2)nc2c(-c3cccs3)n[nH]c2c1=O)c1cccnc1", "inhibition at 100 µM": 10.2}
    ]}
  ]
}
